The target of test [1] is Cruzipain (Trypanosoma cruzi) (UniProt P25779). The experiment in a line: Inhibition of recombinant Trypanosoma cruzi cruzain at 100 uM using Z-FR-AMC as substrate preincubated for 10 mins followed by substrate addition measured for 5 mins by fluorimetric analysis relative to control. The gist of the method:
(§1)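 Recombinant enzyme (cruzain expressed in-house; rhodesain donated) at 0.5 nM in 0.1 M sodium acetate pH 5.5 with 1 mM DTT and 0.01% Triton X-100. Compound pre-incubated with enzyme 10 min, then 2.5 µM Z-FR-AMC added. Fluorescence followed 5 min. Activity taken from initial rates against DMSO control, E64 as positive control. Screen at 100 µM. IC50 from ≥8 concentrations by nonlinear regression. Two independent experiments in triplicate.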

For test [2], the target named is Rhodesain (Trypanosoma brucei rhodesiense) (UniProt Q95PM0). The experiment in a line: Inhibition of recombinant Trypanosoma brucei rhodesain at 100 uM using Z-FR-AMC as substrate preincubated for 10 mins followed by substrate addition measured for 5 mins by fluorimetric analysis relative to control. The gist of the method:
as §1

Test [3] addresses T1, Rhodesain (Trypanosoma brucei rhodesiense, UniProt Q95PM0). Nature of the test: Inhibition of recombinant Trypanosoma brucei rhodesain using Z-FR-AMC as substrate preincubated for 10 mins followed by substrate addition measured for 5 mins by fluorimetric analysis relative to control. The gist of the method: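 Recombinant rhodesain (0.5 nM) in 0.1 M sodium acetate pH 5.5 with 1 mM DTT and 0.01% Triton X-100, pre-incubated with compound for 10 min before adding 2.5 µM Z-FR-AMC. Fluorescence monitored 5 min. Initial rates compared with DMSO control. Screen at 100 µM; IC50 determined for compounds above 70% inhibition, from at least 8 concentrations, two independent experiments in triplicate.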

Test [4] concerns the target Rhodesain (Trypanosoma brucei rhodesiense) (UniProt Q95PM0). The experiment in a line: Inhibition of recombinant Trypanosoma brucei rhodesain at 100 uM using Z-FR-AMC as substrate by fluorimetric analysis relative to control. The gist of the method: as §1
Test [5] shares this target. The experiment in a line: Inhibition of recombinant Trypanosoma brucei rhodesain at 100 uM using Z-FR-AMC as substrate by fluorimetric analysis. The following applies: TDE = time-dependent effect. The gist of the method:
as §1

The target in test [6] is T1, Rhodesain. The experiment in a line: Inhibition of recombinant Trypanosoma brucei rhodesain using Z-FR-AMC as substrate by fluorimetric analysis relative to control. The gist of the method:
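Rhodesain (recombinant, gift) 0.5 nM in 0.1 M sodium acetate pH 5.5 with 1 mM DTT and 0.01% Triton X-100. Z-FR-AMC substrate 2.5 µM, read by fluorescence over 5 min. Activity from initial rates versus DMSO control, with E64 as positive control. Two independent experiments in triplicate. IC50 from at least 8 concentrations by nonlinear regression.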

For test [7], the target named is Rhodesain (Trypanosoma brucei rhodesiense) (UniProt Q95PM0). Nature of the test: Reversible inhibition of recombinant Trypanosoma brucei rhodesain using Z-FR-AMC as substrate measured for 30 mins by fluorimetric analysis. The gist of the method:
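Rhodesain at 100-fold final assay concentration incubated 30 min with compound at 10-fold its IC50. The mixture was then diluted 100-fold into buffer with 2.5 µM Z-FR-AMC, giving standard enzyme level and 0.1× IC50. AMC release was monitored continuously for 30 min and compared with vehicle control. E-64 served as irreversible reference.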

For a further test, the target named is Cruzipain (Trypanosoma cruzi, UniProt P25779). The experiment in a line: Inhibition of recombinant Trypanosoma cruzi cruzain using Z-FR-AMC as substrate preincubated for 10 mins followed by substrate addition measured for 5 mins by fluorimetric analysis relative to control. The gist of the method: as §1
Sequence of Cruzipain (P25779 whole entry): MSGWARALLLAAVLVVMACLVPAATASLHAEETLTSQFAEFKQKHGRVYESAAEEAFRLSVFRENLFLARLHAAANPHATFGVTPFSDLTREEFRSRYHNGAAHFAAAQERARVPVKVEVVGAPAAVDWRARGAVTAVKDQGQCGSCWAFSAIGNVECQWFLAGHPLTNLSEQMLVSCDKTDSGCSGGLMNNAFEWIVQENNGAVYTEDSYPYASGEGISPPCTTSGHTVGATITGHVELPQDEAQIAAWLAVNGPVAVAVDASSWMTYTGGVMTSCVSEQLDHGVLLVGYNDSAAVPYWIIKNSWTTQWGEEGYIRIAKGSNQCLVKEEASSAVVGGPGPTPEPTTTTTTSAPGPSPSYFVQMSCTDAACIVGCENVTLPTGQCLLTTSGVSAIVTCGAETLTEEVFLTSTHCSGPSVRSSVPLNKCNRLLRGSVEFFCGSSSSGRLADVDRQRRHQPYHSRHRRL
For test [8], the target named is Rhodesain (Trypanosoma brucei rhodesiense) (UniProt Q95PM0). The experiment in a line: Inhibition of recombinant Trypanosoma brucei rhodesain at 0.1 uM using Z-FR-AMC as substrate by fluorimetric analysis relative to control.
Sequence of Rhodesain (Trypanosoma brucei rhodesiense) (Q95PM0 1-450): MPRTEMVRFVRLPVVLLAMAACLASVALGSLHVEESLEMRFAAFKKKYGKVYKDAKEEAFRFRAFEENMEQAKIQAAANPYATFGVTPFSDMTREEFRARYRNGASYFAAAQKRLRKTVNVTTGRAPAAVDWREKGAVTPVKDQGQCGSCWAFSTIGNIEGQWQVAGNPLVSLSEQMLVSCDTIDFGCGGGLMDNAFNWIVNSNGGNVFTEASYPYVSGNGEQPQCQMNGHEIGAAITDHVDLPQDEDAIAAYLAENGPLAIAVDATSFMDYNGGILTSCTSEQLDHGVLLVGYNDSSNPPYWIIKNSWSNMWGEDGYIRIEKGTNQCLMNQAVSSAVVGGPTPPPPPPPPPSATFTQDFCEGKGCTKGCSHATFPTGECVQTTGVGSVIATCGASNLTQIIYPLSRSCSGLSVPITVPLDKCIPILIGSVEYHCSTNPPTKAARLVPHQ
For test [9] the target is unchanged. The experiment in a line: Inhibition of recombinant Trypanosoma brucei rhodesain at 0.1 uM using Z-FR-AMC as substrate preincubated for 10 mins followed by substrate addition by fluorimetric analysis relative to control.
In a further test the test system is Vero. The experiment in a line: Cytotoxicity against African green monkey Vero cells measured after 24 hrs. The class given is functional. The following applies: Chlorocebus sabaeus.
The next test deals with Trypanosoma cruzi. Nature of the test: Antitrypanosomal activity against Trypanosoma cruzi Dm28c assessed as live parasite count measured after 72 hrs by optical microscopy. The following applies: read-out: LD50 (the source's name). The class given is functional.
In test [10] the target is T1, Rhodesain. The experiment in a line: Binding affinity to Trypanosoma brucei rhodesain. The gist of the method:
as §1

Calls of active or inactive are those of the source. The calls are words filed in the database; no cut-off is given here.

Sequence of Cruzipain (Trypanosoma cruzi) (P25779 123-467 limits assumed): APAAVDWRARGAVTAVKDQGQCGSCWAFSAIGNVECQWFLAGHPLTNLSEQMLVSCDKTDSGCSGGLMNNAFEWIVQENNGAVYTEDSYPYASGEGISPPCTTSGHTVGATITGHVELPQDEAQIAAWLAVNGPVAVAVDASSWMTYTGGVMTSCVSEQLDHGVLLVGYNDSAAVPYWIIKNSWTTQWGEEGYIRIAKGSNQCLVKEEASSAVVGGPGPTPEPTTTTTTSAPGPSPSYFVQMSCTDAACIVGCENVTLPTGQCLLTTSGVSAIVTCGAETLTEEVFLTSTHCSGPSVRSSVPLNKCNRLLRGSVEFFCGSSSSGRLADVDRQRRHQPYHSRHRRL
T1 sequence (Q95PM0 whole entry): as the sequence (Q95PM0 1-450) above

Take `O=C1C=C(O)c2ccccc2/C1=N/NC(=O)c1ccncc1`: the results for the inhibition in test [1] and in [2] were 66% and 52%, respectively.
On to `O=C1C(Cl)=C(Cl)C(=O)c2ccccc21`, for which the inhibition was found to be 49% in [1] and 56% in test [2].
Take `O=C1C=C(O)C(=O)c2ccccc21` [LAWSONE]: the inhibition in test [1] was 58%; in test [2], 77%; in test [4], 27%; in test [5], “Tde”. The IC50 on Rhodesain [3] is 33 µM; at Rhodesain [6], greater than 100 µM. Moreover, the inhibition result in test [7] is “Active”.
In the case of `O=C1C=C(Nc2ccc(S(=O)(=O)Nc3ccccn3)cc2)C(=O)c2ccccc21`, the inhibition in test [1] is 95%; in test [2], 93%; in [4] it was 48%; in test [5] it was “Tde”. Besides, the results for the IC50 at Cruzipain, on Rhodesain [3] and on Rhodesain [6] were 6.3 µM, 1.8 µM and 30 µM, respectively. Further, the inhibition result in test [7] is “Active”.
As to `CC(C)C[C@H](NC(=O)[C@H]1O[C@@H]1C(=O)O)C(=O)NCCCCN=C(N)N` [E-64], the IC50 on Cruzipain amounted to 0.02 µM; on Rhodesain [3] it was 0.0031 µM. Moreover, the inhibition worked out at 7% in test [8] and 95% in test [9]. In addition, in test [7], the inhibition result was “Active”.
Consider `CC(C)=CCC1=C(O)c2ccccc2/C(=N/NC(N)=S)C1=O`, for which the results for the inhibition in [1], in test [2] and in [4] were 83%, 82% and 79%, respectively. For the same molecule, the IC50 on Cruzipain was 34 µM; at Rhodesain [3], 28 µM; on Rhodesain [6], 66 µM. Besides, the inhibition result in test [7] was “Active”.
The molecule `CC1(C)CCC2=C(O1)C1(CO1)c1ccccc1C2=O` (stereo not given) had a CC50 with Vero greater than 50 µM. The LC50 in the test with Trypanosoma cruzi is less than 3.1 µM.
As to `CC(C)C[C@H](NC(=O)[C@H](Cc1ccccc1)NC1=C(C#N)C(=O)c2ccccc2C1=O)C(=O)O`, the affinity at Rhodesain [10], expressed as Ki, was 0.0005 µM.
Consider `CC(C)=CCC1=C(O)C(=O)c2ccccc2C1=O` [LAPACHOL], for which the inhibition was 35% in test [1], 70% in test [2], 18% in [4] and “Tde” in test [5]. The IC50 was 58 µM on Rhodesain [3] and greater than 100 µM at Rhodesain [6]. Besides, in [7], the inhibition entry is “Active”.
For the molecule `O=C1C=C(Br)C(=O)c2ccccc21`, the inhibition in test [1] was found to be 51%; in test [2] it was 50%.
Consider `O=C(NNC1=CC(=O)c2ccccc2C1=O)c1ccncc1`, for which the inhibition in [1] and in test [2] was 37% throughout.
For `CC(NC1=CC(=O)c2ccccc2C1=O)c1ccccc1` (stereo not given), the inhibition was 26% in test [1] and 23% in test [2].
In the same order, the values of `O=C1C=C(Nc2ccccc2)C(=O)c2ccccc21` are 48% and 61%.
As for `CC(C)=CCC1=C(O)c2ccccc2/C(=N/NC(=O)c2ccncc2)C1=O`, the inhibition amounted to 76% in [1], 87% in [2] and 73% in [4]. Moreover, the IC50 on Cruzipain was determined as 33 µM; on Rhodesain [3], 20 µM; at Rhodesain [6] it was 29 µM. Also, the inhibition result in test [7] is “Active”.
For `Cc1cc(NS(=O)(=O)c2ccc(NC3=CC(=O)c4ccccc4C3=O)cc2)no1`, the inhibition was 6% in [1] and 1% in test [2].
Take `COC1=CC(=O)c2ccccc2C1=O`: the values for the inhibition in test [1] and in [2] were 32% and 27%, respectively.

Values taken from ChEMBL document CHEMBL4811271, “Computer-aided design of 1,4-naphthoquinone-based inhibitors targeting cruzain and rhodesain cysteine proteases” (Bioorg Med Chem, 2021).
